Results from different studies.
Each line is one published result; the experiments were not run side by side.
Read-out: DPPH scavenging

Compound | test | setting | inhibition
Cc1ccc(C(C)C)cc1NC(=O)COC(=O)c1cc(O)cc(O)c1 |  | 100 µg/mL | 7.12%
CCN(O)N=Nc1ccc(S(=O)(=O)Nc2onc(C)c2C)cc1 | absorbance | 180 µg/mL | 22.5%
COc1cc(C=Cc2cc(-c3ccccc3)nc(O)n2)ccc1O |  | 25 µg/mL | 50%
Cc1ccc(C(C)C)cc1NC(=O)COC(=O)c1ccc(O)cc1O |  | 100 µg/mL | 2.4%
Cc1cc(NS(=O)(=O)c2ccc(N=NN(O)c3ccccc3)cc2)no1 | absorbance | 20 µg/mL | 21.8%
Cc1ccc(C(C)C)cc1NC(=O)COC(=O)/C=C/c1ccccc1O |  | 100 µg/mL | 1.15%
Cc1cccc(N(O)N=Nc2ccc(S(=O)(=O)Nc3cc(C)on3)cc2)c1 | absorbance | 300 µg/mL | 37.1%
COc1cc(C=CC(=O)CC(c2ccc([N+](=O)[O-])cc2)n2ccnc2)ccc1O (stereo not drawn) |  | 12.5 µg/mL | 37.1%
Cc1ccc(C(C)C)cc1NC(=O)COC(=O)/C=C/c1ccccc1 |  | 100 µg/mL | 1.39%
Cc1ccc(N(O)N=Nc2ccc(S(=O)(=O)Nc3onc(C)c3C)cc2)cc1 | absorbance | 300 µg/mL | 32.6%
COc1cc(C=CC(=O)CC(c2ccc(N(C)C)cc2)n2ccnc2)ccc1O (stereo not drawn) |  | 100 µg/mL | 73.5%
O=C1O[C@H]([C@@H](O)CO)C(O)=C1O | absorbance | 120 µM | 59%
COc1cc(C=Cc2cc(-c3ccc(N(C)C)cc3)nc(O)n2)ccc1O |  | 25 µg/mL | 46.6%
CCN(O)N=Nc1ccc(S(=O)(=O)Nc2nccs2)cc1 | absorbance | 240 µg/mL | 25.2%
Oc1ccc(Br)cc1C=NCCN1CCOCC1 | absorbance | 160 µM | 36.5%
Cc1ccc(C(C)C)cc1NC(=O)COC(=O)/C=C/c1ccc(O)cc1 |  | 100 µg/mL | 8.51%
O=C1O[C@H]([C@@H](O)CO)C(O)=C1O |  | 25 µg/mL | 57.2%
Cc1ccc(N(O)N=Nc2ccc(S(=O)(=O)Nc3cc(C)on3)cc2)cc1 | absorbance | 240 µg/mL | 29.7%
